{"source": "ChEMBL document CHEMBL1123803", "about": "“Synthesis and biological activities of pseudopeptide analogues of the C-terminal heptapeptide of cholecystokinin. On the importance of the peptide bonds” (J Med Chem, 1987)", "species_on_record": "Rattus norvegicus", "test": "Activity on Amylase release from rat pancreatic acini was determined", "format": "functional", "outline": "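Dispersed rat pancreatic acini (about 1 mg protein/mL) in Hepes pH 7.4 standard incubation solution with 1% BSA, 1 mM calcium, 5 mM theophylline, gassed 95% O2/5% CO2; incubated 30 min at 37 °C across a concentration range. Amylase measured with Phadebas reagent; release = with minus without secretagogue, as percent of maximal CCK-8 stimulation. Duplicates, means of at least three experiments.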"}
{"smiles": "CCCC[C@H](NC(=O)[C@H](Cc1ccc(OS(=O)(=O)O)cc1)NC(=O)[C@H](CC(=O)O)NC(=O)OC(C)(C)C)C(=O)NCC(=O)N[C@@H](Cc1c[nH]c2ccccc12)C(=O)N[C@@H](CCCC)C(=O)N[C@@H](CC(=O)O)C(=O)N[C@@H](Cc1ccccc1)C(N)=O", "values": [{"measurement": "conc. for maximal amylase release", "value": 300, "unit": "pM"}]}
